Data from paper PMC7433031 (European journal of medicinal chemistry, 2020).

How the values were obtained:
[1] = system: RS4;11 B-cell ALL cell line; assay: RS4; assay type: cell-based; conditions: Homo sapiens, RS4-11, 48 h, read-out: IC50 48 h treatment RS4;11
Method in brief: (§1)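 NCI-H146 small-cell lung cancer and RS4;11 B-ALL cells maintained in RPMI 1640 plus 10% FBS and 1% penicillin-streptomycin. Cells seeded at 5×10⁴ to 1×10⁵ per well and treated with test compound for 48 h. Viability measured by tetrazolium-based MTS assay, with IC50 calculated from the viability data.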

BCL-XL = BCL-XL (Homo sapiens, UniProt Q07817); assay: Western blot of BCL-XL protein levels in MOLT-4 cells; assay type: cell-based
BCL-XL, sequence (Q07817 whole entry): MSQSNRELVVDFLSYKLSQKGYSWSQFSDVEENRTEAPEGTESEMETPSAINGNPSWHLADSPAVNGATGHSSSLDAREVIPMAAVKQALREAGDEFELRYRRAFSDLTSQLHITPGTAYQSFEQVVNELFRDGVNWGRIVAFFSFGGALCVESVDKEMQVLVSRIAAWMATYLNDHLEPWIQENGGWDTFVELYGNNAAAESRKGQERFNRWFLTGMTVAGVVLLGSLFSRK
Method in brief: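 MOLT-4 cells were treated for 16 h with test compound (100 nM for VHL-based, 50 nM for CRBN-based, or a concentration series for DC50). Other runs used 100 nM over a time course, or 16 h exposure followed by washout into drug-free medium. Some cells were pretreated 2 h with 10 μM pomalidomide or 1 μM MG-132. Immunoblot bands were normalized to β-actin and expressed as % remaining versus vehicle.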

MOLT-4 T-ALL cells = assay: MOLT-4 cell viability assay; assay type: cell-based, human
human platelets = assay: Human platelet viability assay; assay type: cell-based; conditions: Homo sapiens, Platelet, 48 h, read-out: IC50 48 h treatment Platelets
Method in brief: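 Platelets were separated from purchased platelet-rich plasma in acid citrate buffer with 1 μM PGE1 and 0.2 units/mL apyrase (final). Cells were centrifuged and adjusted to 2 × 10⁸/mL in HEPES Tyrode's buffer with 10% FBS, 1 μM PGE1 and 0.2 units/mL apyrase. They were treated for 48 h, with or without a 10 μM pomalidomide block, and read by MTS. IC50 values were curve-fitted. The ratio divides platelet IC50 by 48 h MOLT-4 MTS IC50.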

[2] = system: H146 small cell lung cancer cell line; assay: H146 cell viability assay; assay type: cell-based; conditions: Homo sapiens, NCI-H146, 48 h, read-out: IC50 48 h treatment H146
Method in brief: as §1

[3] = system: PARP and caspase-3 cleavage; assay: Western blot of cleaved-PARP and cleaved-caspase-3 in MOLT-4 cells; assay type: cell-based, human; conditions: MOLT-4, 16 h, indicated concentrations
Method in brief: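 MOLT-4 cells were exposed to a range of test compound concentrations for 16 h. Cleaved PARP and cleaved caspase-3 were detected by immunoblot. Equal protein was run on 4–20% Tris-glycine gels and transferred to PVDF. Membranes were blocked in 5% milk/TBS-Tween, given primary antibody overnight at 4 °C, then HRP secondary and ECL. β-actin served as loading control.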

[4] = system: BCL-XL / BCL-2 ternary complexes with DT2216 and VHL; conditions: live cells, nanoBRET assay; cited from earlier work

Compound | IC50 [1] | effects on BCL-XL protein levels after drug washout (BCL-XL; MOLT-4, 100 nM for 16 h then washout) | BCL-XL degradation after pretreatment with MG-132 or pomalidomide (BCL-XL; MOLT-4, 1 μM MG-132 or 10 μM pomalidomide pretreatment for 2 h) | BCL-XL degradation at indicated concentrations (BCL-XL; MOLT-4, 16 h, Western blot (Figure 5A, 5F)) | IC50 (MOLT-4 T-ALL cells; Homo sapiens, MOLT-4, 48 h, read-out: IC50, reduction of MOLT-4 cell viability) | IC50 (human platelets) | IC50 [2] | PARP and caspase-3 cleavage [3] | times more potent than ABT-263 in reducing MOLT-4 cell viability (MOLT-4 T-ALL cells; MOLT-4, versus ABT-263) | formation of stable ternary complexes with VHL [4]
CN(CCOCCOCCOCCNc1cccc2c1C(=O)N(C1CCC(=O)NC1=O)C2=O)CC[C@H](CSc1ccccc1)Nc1ccc(S(=O)(=O)NC(=O)c2ccc(N3CCN(CC4=C(c5ccc(Cl)cc5)CCC(C)(C)C4)CC3)cc2)cc1S(=O)(=O)C(F)(F)F (stereo partly drawn) [Compound 17b, 4-(4-((4’-Chloro-4,4-dimethyl-3,4,5,6-tetrahydro-[1,1’-biphenyl]-2-yl)methyl)piperazin-1-yl)-N-((4-(((15R)-1-((2-(2,6-dioxopiperidin-3-yl)-1,3-dioxoisoindolin-4-yl)amino)-12-methyl-16-(phenylthio)-3,6,9-trioxa-12-azahexadecan-15-yl)amino)-3-((trifluoromethyl)sulfonyl)phenyl)sulfonyl)benzamide] | 41.8 nM | long-lasting and also reversible | can be abrogated | dose-dependently induced BCL-XL degradation | 10.1 nM | 1220 nM | 25.3 nM | dose-dependently increased | – | –
Cc1ncsc1-c1ccc([C@H](C)NC(=O)[C@@H]2C[C@@H](O)CN2C(=O)[C@@H](NC(=O)CCCCCC(=O)N2CCN(CC[C@H](CSc3ccccc3)Nc3ccc(S(=O)(=O)NC(=O)c4ccc(N5CCN(CC6=C(c7ccc(Cl)cc7)CCC(C)(C)C6)CC5)cc4)cc3S(=O)(=O)C(F)(F)F)CC2)C(C)(C)C)cc1 [Compound 1e, (2S,4R)-1-((S)-2-(7-(4-((R)-3-((4-(N-(4-(4-((4’-Chloro-4,4-dimethyl-3,4,5,6-tetrahydro-[1,1’-biphenyl]-2-yl)methyl)piperazin-1-yl)benzoyl)sulfamoyl)-2-((trifluoromethyl)sulfonyl)phenyl)amino)-4-(phenylthio)butyl)piperazin-1-yl)-7-oxoheptanamido)-3,3-dimethylbutanoyl)-4-hydroxy-N-((S)-1-(4-(4-methylthiazol-5-yl)phenyl)ethyl)pyrrolidine-2-carboxamide] | – | – | – | – | – | – | – | – | 3 times | BCL-XL, but not BCL-2, can form stable ternary complexes
